# Assay results published in ChEMBL document CHEMBL1629636, “In vitro susceptibility of Borrelia spielmanii to antimicrobial agents commonly used for treatment of Lyme disease” (2009).
# Assays:
# Borrelia spielmanii [1] = assay: Antimicrobial activity against Borrelia spielmanii isolate PMew after 72 hrs by colorimetric assay; format: functional; conditions: Borreliella spielmanii
# Procedure, shortened: (§1)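 Tested in microtiter trays preloaded with lyophilized antibiotics; clinical isolates were low-passage (10 to 20 passages). MIC was read by colorimetric assay after 72 h. MBC was defined as 100% killing in liquid medium at 72 h: aliquots from vials showing no growth were diluted 1:1,000 in BSK and checked for regrowth after 3 weeks of subculture. Values are medians of three independent experiments on separate days.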
# Borrelia spielmanii [2] = assay: Antimicrobial activity against Borrelia spielmanii isolate PSig2 after 72 hrs by colorimetric assay; format: functional; conditions: Borreliella spielmanii, isolate PSig2, 72 h; procedure, shortened: as §1
# Borrelia spielmanii [3] = assay: Antimicrobial activity against Borrelia spielmanii isolate PC-Eq17 after 72 hrs by colorimetric assay; format: functional; conditions: Borreliella spielmanii, isolate PC-Eq17, 72 h; procedure, shortened: as §1
# Borrelia spielmanii [4] = assay: Antimicrobial activity against Borrelia spielmanii isolate PHap after 72 hrs by colorimetric assay; format: functional; conditions: Borreliella spielmanii; procedure, shortened: as §1
# Borrelia spielmanii [5] = assay: Antimicrobial activity against Borrelia spielmanii isolate PJes after 72 hrs by colorimetric assay; format: functional; conditions: Borreliella spielmanii; procedure, shortened: as §1
# Borrelia spielmanii [6] = assay: Antimicrobial activity against Borrelia spielmanii isolate PAnz after 72 hrs by colorimetric assay; format: functional; conditions: Borreliella spielmanii; procedure, shortened: as §1
# Borrelia spielmanii [7] = assay: Antimicrobial activity against Borrelia spielmanii isolate PMai after 72 hrs by colorimetric assay; format: functional; conditions: Borreliella spielmanii; procedure, shortened: as §1
# [8] = Antimicrobial activity against Borrelia spielmanii A14S after 72 hrs by colorimetric assay; format: functional; conditions: Borreliella spielmanii
# Procedure, shortened: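 Low-passage isolates (10 to 20 passages) grown in BSK medium were tested in microtiter trays precoated with lyophilized antimicrobials. MIC was read colorimetrically after 72 h. Independent experiments were run on three different days, and the MIC reported is the median of the three.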
# Borrelia spielmanii [9] = assay: Antimicrobial activity against Borrelia spielmanii isolate TIsar2 after 72 hrs by colorimetric assay; format: functional; conditions: Borreliella spielmanii, isolate TIsar2, 72 h; procedure, shortened: as §1
# Borrelia spielmanii [10] = assay: Antimicrobial activity against Borrelia spielmanii isolate TIsar3 after 72 hrs by colorimetric assay; format: functional; conditions: Borreliella spielmanii, isolate TIsar3, 72 h; procedure, shortened: as §1
# [11] = Antimicrobial activity against Borrelia burgdorferi B31 after 72 hrs by colorimetric assay; format: functional; conditions: Borreliella burgdorferi; procedure, shortened: as §1
# Borrelia burgdorferi = assay: Antimicrobial activity against Borrelia burgdorferi isolate LW2 after 72 hrs by colorimetric assay; format: functional; conditions: Borreliella burgdorferi, isolate LW2, 72 h; procedure, shortened: as §1
# Borrelia afzelii [12] = assay: Antimicrobial activity against Borrelia afzelii isolate FEM1 after 72 hrs by colorimetric assay; format: functional; conditions: Borreliella afzelii, isolate FEM1, 72 h; procedure, shortened: as §1
# Borrelia afzelii [13] = assay: Antimicrobial activity against Borrelia afzelii isolate G600 after 72 hrs by colorimetric assay; format: functional; conditions: Borreliella afzelii, isolate G600, 72 h; procedure, shortened: as §1
# Borrelia afzelii [14] = assay: Antimicrobial activity against Borrelia afzelii isolate G1039 after 72 hrs by colorimetric assay; format: functional; conditions: Borreliella afzelii, isolate G1039, 72 h; procedure, shortened: as §1
# Borrelia garinii [15] = assay: Antimicrobial activity against Borrelia garinii isolate PSth after 72 hrs by colorimetric assay; format: functional; conditions: Borreliella garinii; procedure, shortened: as §1
# Borrelia garinii [16] = assay: Antimicrobial activity against Borrelia garinii isolate M2094 after 72 hrs by colorimetric assay; format: functional; conditions: Borreliella garinii, isolate M2094, 72 h; procedure, shortened: as §1
# Borrelia garinii [17] = assay: Antimicrobial activity against Borrelia garinii isolate G1 after 72 hrs by colorimetric assay; format: functional; conditions: Borreliella garinii, isolate G1, 72 h; procedure, shortened: as §1
# Staphylococcus aureus = assay: Antimicrobial activity against Staphylococcus aureus ATCC 29213 after 72 hrs by colorimetric assay; format: functional; conditions: ATCC 29213, 72 h
# Procedure, shortened: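 Quality-control MIC followed the CLSI method with two changes: BSK medium was used, and the antibiotic-medium preparation was preincubated for 48 h before testing. Tests were run on three different days, and the MIC reported is the median of the three.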
# Borrelia = assay: Antimicrobial activity against Borrelia clinical isolate after 72 hrs by colorimetric assay; format: functional; conditions: for MIC90: Borrelia, 72 h; procedure, shortened: as §1
# Borrelia spielmanii [18] = assay: Antimicrobial activity against Borrelia spielmanii isolate PC-Eq17 after 120 hrs by colorimetric assay; format: functional; conditions: Borreliella spielmanii, isolate PC-Eq17, 120 h
# Borrelia spielmanii [19] = assay: Antimicrobial activity against Borrelia spielmanii isolate PC-Eq17 assessed as reduction in bacterial count at 2 ug/ml after 72 hrs; format: functional, Borreliella spielmanii; set-up: scale not given: the % may be the effect or the level left
# Procedure, shortened: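 Time-kill assay: the isolate was exposed to ceftriaxone for up to 120 h. Growth was followed by conventional counts of morphologically intact motile cells and compared with a drug-free growth control. Values are means of two independent experiments run on different days.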
compound,measurement,setting,value
CC1(C)S[C@@H]2[C@H](NC(=O)[C@H](N)c3ccc(O)cc3)C(=O)N2[C@H]1C(=O)O [AMOXICILLIN],MBC,Borrelia spielmanii [1],> 16 µg/mL
same,MIC,Borrelia spielmanii [1],1 µg/mL
same,MBC,Borrelia spielmanii [2],16 µg/mL
same,MIC,Borrelia spielmanii [2],0.5 µg/mL
same,MBC,Borrelia spielmanii [3],> 16 µg/mL
same,MIC,Borrelia spielmanii [3],0.5 µg/mL
same,MBC,Borrelia spielmanii [4],> 16 µg/mL
same,MIC,Borrelia spielmanii [4],2 µg/mL
same,MBC,Borrelia spielmanii [5],16 µg/mL
same,MIC,Borrelia spielmanii [5],0.25 µg/mL
same,MBC,Borrelia spielmanii [6],16 µg/mL
same,MIC,Borrelia spielmanii [6],0.25 µg/mL
same,MBC,Borrelia spielmanii [7],8 µg/mL
same,MIC,Borrelia spielmanii [7],2 µg/mL
same,MBC,[8],16 µg/mL
same,MIC,[8],0.25 µg/mL
same,MBC,Borrelia spielmanii [9],16 µg/mL
same,MIC,Borrelia spielmanii [9],≤ 0.125 µg/mL
same,MBC,Borrelia spielmanii [10],4 µg/mL
same,MIC,Borrelia spielmanii [10],2 µg/mL
same,MBC,[11],16 µg/mL
same,MIC,[11],0.5 µg/mL
same,MBC,Borrelia burgdorferi,4 µg/mL
same,MIC,Borrelia burgdorferi,1 µg/mL
same,MBC,Borrelia afzelii [12],4 µg/mL
same,MIC,Borrelia afzelii [12],4 µg/mL
same,MBC,Borrelia afzelii [13],4 µg/mL
same,MIC,Borrelia afzelii [13],1 µg/mL
same,MBC,Borrelia afzelii [14],8 µg/mL
same,MIC,Borrelia afzelii [14],0.5 µg/mL
same,MBC,Borrelia garinii [15],8 µg/mL
same,MIC,Borrelia garinii [15],0.125 µg/mL
same,MBC,Borrelia garinii [16],16 µg/mL
same,MIC,Borrelia garinii [16],0.25 µg/mL
same,MBC,Borrelia garinii [17],16 µg/mL
same,MIC,Borrelia garinii [17],≤ 0.125 µg/mL
same,MIC,Staphylococcus aureus,2 µg/mL
same,MBC90,Borrelia,>16 µg/mL
same,MIC90,Borrelia,2 µg/mL
CO/N=C(\C(=O)N[C@@H]1C(=O)N2C(C(=O)O)=C(CSc3nc(=O)c(O)nn3C)CS[C@H]12)c1csc(N)n1 [CEFTRIAXONE],MBC,Borrelia spielmanii [1],4 µg/mL
same,MIC,Borrelia spielmanii [1],0.125 µg/mL
same,MBC,Borrelia spielmanii [2],1 µg/mL
same,MIC,Borrelia spielmanii [2],0.0312 µg/mL
same,MBC,Borrelia spielmanii [3],2 µg/mL
same,MIC,Borrelia spielmanii [3],0.0312 µg/mL
same,MBC,Borrelia spielmanii [4],2 µg/mL
same,MIC,Borrelia spielmanii [4],0.0625 µg/mL
same,MBC,Borrelia spielmanii [5],2 µg/mL
same,MIC,Borrelia spielmanii [5],0.0312 µg/mL
same,MBC,Borrelia spielmanii [6],1 µg/mL
same,MIC,Borrelia spielmanii [6],0.0156 µg/mL
same,MBC,Borrelia spielmanii [7],4 µg/mL
same,MIC,Borrelia spielmanii [7],0.0625 µg/mL
same,MBC,[8],0.5 µg/mL
same,MIC,[8],0.0312 µg/mL
same,MBC,Borrelia spielmanii [9],0.5 µg/mL
same,MIC,Borrelia spielmanii [9],0.0156 µg/mL
same,MBC,Borrelia spielmanii [10],0.5 µg/mL
same,MIC,Borrelia spielmanii [10],0.0625 µg/mL
same,MBC,[11],2 µg/mL
same,MIC,[11],0.0312 µg/mL
same,MBC,Borrelia burgdorferi,4 µg/mL
same,MIC,Borrelia burgdorferi,0.0312 µg/mL
same,MBC,Borrelia afzelii [12],2 µg/mL
same,MIC,Borrelia afzelii [12],0.0625 µg/mL
same,MBC,Borrelia afzelii [13],0.5 µg/mL
same,MIC,Borrelia afzelii [13],0.0625 µg/mL
same,MBC,Borrelia afzelii [14],0.5 µg/mL
same,MIC,Borrelia afzelii [14],0.0312 µg/mL
same,MBC,Borrelia garinii [15],2 µg/mL
same,MIC,Borrelia garinii [15],0.0312 µg/mL
same,MBC,Borrelia garinii [16],2 µg/mL
same,MIC,Borrelia garinii [16],0.0312 µg/mL
same,MBC,Borrelia garinii [17],2 µg/mL
same,MIC,Borrelia garinii [17],0.0312 µg/mL
same,MIC,Staphylococcus aureus,4 µg/mL
same,MBC,Borrelia spielmanii [18],2 µg/mL
same,Activity,Borrelia spielmanii [19],99.9%
same,MBC90,Borrelia,4 µg/mL
same,MIC90,Borrelia,0.0625 µg/mL
CO/N=C(\C(=O)N[C@@H]1C(=O)N2C(C(=O)O)=C(COC(N)=O)CS[C@H]12)c1ccco1 [CEFUROXIME],MBC,Borrelia spielmanii [1],> 8 µg/mL
same,MIC,Borrelia spielmanii [1],0.125 µg/mL
same,MBC,Borrelia spielmanii [2],8 µg/mL
same,MIC,Borrelia spielmanii [2],0.125 µg/mL
same,MBC,Borrelia spielmanii [3],> 8 µg/mL
same,MIC,Borrelia spielmanii [3],0.125 µg/mL
same,MBC,Borrelia spielmanii [4],> 8 µg/mL
same,MIC,Borrelia spielmanii [4],0.25 µg/mL
same,MBC,Borrelia spielmanii [5],8 µg/mL
same,MIC,Borrelia spielmanii [5],0.125 µg/mL
same,MBC,Borrelia spielmanii [6],> 8 µg/mL
same,MIC,Borrelia spielmanii [6],0.125 µg/mL
same,MBC,Borrelia spielmanii [7],8 µg/mL
same,MIC,Borrelia spielmanii [7],0.125 µg/mL
same,MBC,[8],8 µg/mL
same,MIC,[8],0.125 µg/mL
same,MBC,Borrelia spielmanii [9],2 µg/mL
same,MIC,Borrelia spielmanii [9],0.125 µg/mL
same,MBC,Borrelia spielmanii [10],4 µg/mL
same,MIC,Borrelia spielmanii [10],0.5 µg/mL
same,MBC,[11],> 8 µg/mL
same,MIC,[11],0.125 µg/mL
same,MBC,Borrelia burgdorferi,8 µg/mL
same,MIC,Borrelia burgdorferi,0.125 µg/mL
same,MBC,Borrelia afzelii [12],> 8 µg/mL
same,MIC,Borrelia afzelii [12],0.5 µg/mL
same,MBC,Borrelia afzelii [13],4 µg/mL
same,MIC,Borrelia afzelii [13],0.25 µg/mL
same,MBC,Borrelia afzelii [14],8 µg/mL
same,MIC,Borrelia afzelii [14],0.125 µg/mL
same,MBC,Borrelia garinii [15],> 8 µg/mL
same,MIC,Borrelia garinii [15],0.125 µg/mL
same,MBC,Borrelia garinii [16],> 8 µg/mL
same,MIC,Borrelia garinii [16],0.125 µg/mL
same,MBC,Borrelia garinii [17],> 8 µg/mL
same,MIC,Borrelia garinii [17],0.125 µg/mL
same,MIC,Staphylococcus aureus,2 µg/mL
same,MBC90,Borrelia,>8 µg/mL
same,MIC90,Borrelia,0.25 µg/mL
